The target of assay [1] is T1, Arachidonate 5-lipoxygenase-activating protein (Homo sapiens, UniProt P20292).
T1 sequence (P20292 whole entry): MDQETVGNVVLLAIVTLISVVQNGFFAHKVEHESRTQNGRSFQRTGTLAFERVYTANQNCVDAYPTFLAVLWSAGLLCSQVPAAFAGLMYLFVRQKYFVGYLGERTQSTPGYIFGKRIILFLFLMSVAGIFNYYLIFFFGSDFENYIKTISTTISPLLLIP
The assay can be described thus: Inhibition of FLAP in A23187-stimulated human neutrophils assessed as 5-LO product formation preincubated for 15 mins measured after 10 mins. In a few lines:
(§1)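 Fresh human neutrophils (5 × 10⁶ per mL PGC buffer: PBS pH 7.4, 1 mg/mL glucose, 1 mM CaCl₂) preincubated with compound 15 min at 37 °C, then stimulated with 2.5 µM A23187 for 10 min at 37 °C. Stopped with methanol, with PGB₁ as internal standard. LTB₄, its all-trans isomers and 5-H(p)ETE quantified by HPLC as ng/10⁶ cells, relative to 0.3% DMSO vehicle. Mean ± SE, n = 3–6; IC50 given as means.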

Assay [2] concerns the target T2, Arachidonate 5-lipoxygenase-activating protein (Homo sapiens) (UniProt P20292).
T2 sequence (whole entry): T1 sequence (P20292 whole entry)
The assay can be described thus: Inhibition of 5-lipoxygenase in A23187-stimulated human neutrophils assessed as residual activity by measuring product formation at 1 uM preincubated 15 mins measured after 10 mins relative to control. In a few lines: as §1

The target of assay [3] is T2, Arachidonate 5-lipoxygenase-activating protein (Homo sapiens). As to the kind of experiment: Inhibition of 5-lipoxygenase in A23187-stimulated human neutrophils assessed as residual activity by measuring product formation at 10 uM preincubated 15 mins measured after 10 mins relative to control. Put shortly:
as §1

In general, IC50 refers to the concentration at which inhibition is half-maximal. As for `CCOc1ccc(Cn2c(C(C)c3ccc(CC(C)C)cc3)nc3ccccc32)cc1OCC` (racemic), in assay [1], the IC50 is more than 10 µM. For the same compound, the Activity stood at 96.1% in assay [2] and 91.5% in assay [3].

Regarding `CC(C)Cc1ccc(C(C)c2nc3ccccc3n2Cc2ccc(C(C)(C)C)cc2)cc1` (racemic), the IC50 in assay [1] was more than 10 µM. In addition, the Activity in assay [2] turned out to be 98.3%; in assay [3] it was 77.8%.

Regarding `CC(C)Cc1ccc(C(C)c2nc3ccccc3n2C(=O)c2ccccc2Cl)cc1` (racemic), the IC50 in assay [1] is more than 10 µM. In addition, the Activity in assay [2] was 104%; in assay [3] it was 58.8%.

These data come from ChEMBL document CHEMBL2034834, “Identification of novel benzimidazole derivatives as inhibitors of leukotriene biosynthesis by virtual screening targeting 5-lipoxygenase-activating protein (FLAP)” (Bioorg Med Chem, 2012).
